STEP block = blocks human striatal-enriched tyrosine phosphatase | recombinant STEP, OMFP fluorogenic substrate, fluorescence | AID 588621 | inhibition, % at 20 µM | P54829 | actives 0.25% (n = 360,000);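 active = inhibition at 20 µM, scaled per plate between control wells, above about 37%, limit read from the data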;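 note: 0% = DMSO with enzyme and substrate and 100% = substrate only without enzyme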
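Assay system: isolated STEP enzyme. Buffer or medium: pH 6.0 Bis-Tris with DTT and Tween 20. Also added: fluorogenic phosphatase substrate OMFP at 25 µM final. Dosing: 20 µM, 1% DMSO. Timing: 20 min reaction, room temperature, in the dark. Measured by: fluorescence intensity, excitation 480 nm, emission 540 nm. Evaluation: normalized % inhibition.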
Scp-1 inhibitor = inhibitors of human Scp-1 phosphatase. Q9GZU7. Recombinant Scp1, phosphopeptide, malachite green phosphate absorbance. inhibition, % at 20 µM. actives 0.88% (n = 340,000);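 active = inhibition above about 50% at 20 µM, limit read from the data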;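 note: plate controls were DMSO wells with enzyme for no effect and wells lacking enzyme for full effect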
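Test system: SCP-1 phosphatase catalytic domain, residues 76-261 | Compound dosing: One concentration, 20 µM, with 1.0% DMSO | Schedule: 45 min room-temperature reaction, 5 min colour, 30 min stabiliser | Detection: Absorbance at 630 nm | Read-out basis: % inhibition of SCP-1 phosphate liberation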
DNMT1 block = blocks human DNA methyltransferase DNMT1; DNMT1 molecular beacon, Hinp1I cleavage, fluorescence; actives 0.83% (n = 360,000); AID 588458; inhibition (reported as % activation of signal), % at 10 µM; in the data active = inhibition above about 50%
GRK2 aptamer HTS = human GRK2 inhibition via aptamer displacement; P25098; bead flow cytometry, FAM-aptamer displacement from GRK2; inhibition of aptamer binding, % at 10 µM; actives 0.59% (n = 330,000); AID 488847;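 active = inhibition of aptamer binding above 40%, roughly 3 SD of noise, on plates passing a quality check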;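 note: median bead fluorescence of bound FAM aptamer so fluorescent compounds give negative values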
Target sequence (P25098 whole entry, looked up): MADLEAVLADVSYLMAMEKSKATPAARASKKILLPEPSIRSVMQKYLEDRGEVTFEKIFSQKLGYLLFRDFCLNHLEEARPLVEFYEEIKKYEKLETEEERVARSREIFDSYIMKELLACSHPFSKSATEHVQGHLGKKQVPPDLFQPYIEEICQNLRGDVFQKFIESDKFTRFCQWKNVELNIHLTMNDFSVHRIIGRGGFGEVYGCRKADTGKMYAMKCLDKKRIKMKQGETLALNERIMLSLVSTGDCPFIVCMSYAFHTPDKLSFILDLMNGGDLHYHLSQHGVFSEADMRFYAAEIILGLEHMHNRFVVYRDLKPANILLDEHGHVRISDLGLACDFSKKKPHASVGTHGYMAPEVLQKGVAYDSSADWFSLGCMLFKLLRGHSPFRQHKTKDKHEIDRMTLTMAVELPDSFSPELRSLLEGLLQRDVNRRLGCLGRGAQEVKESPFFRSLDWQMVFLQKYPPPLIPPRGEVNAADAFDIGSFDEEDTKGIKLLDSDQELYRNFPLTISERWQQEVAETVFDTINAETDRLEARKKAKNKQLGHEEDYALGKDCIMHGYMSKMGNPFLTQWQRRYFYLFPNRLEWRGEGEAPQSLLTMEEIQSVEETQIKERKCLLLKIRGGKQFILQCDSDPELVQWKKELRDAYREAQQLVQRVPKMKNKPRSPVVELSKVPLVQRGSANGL
SUMO1-SIM PPI = alters human SUMO1 binding to SIM partners; SUMO1 binding to a labelled peptide, TR-FRET, 1 h; inhibition, % at 20 µM; actives 0.33% (n = 360,000); in the data active = inhibition above about 37%
LMPTP inh = blocks human LMPTP phosphatase; actives 0.22% (n = 360,000); P24666; recombinant LMPTP-A, OMFP fluorogenic substrate, fluorescence intensity; inhibition, % at 20 µM; AID 651560;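 active = compounds that cut the enzyme signal by at least half of the control window in the single-dose screen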;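 note: plate controls were DMSO wells with enzyme plus substrate for no effect and substrate without enzyme for full effect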
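material = LMPTP-A | quantity = 0.625 nM enzyme | reagent = OMFP substrate, 400 µM final | buffer or medium = Bis-Tris pH 6.0, DTT, detergent | detection = endpoint fluorescence intensity from OMFP dephosphorylation | dosing = single 20 µM dose | read-out basis = % inhibition relative to no-enzyme and uninhibited control wells | control set = no-enzyme and uninhibited controls | timing = 50 min at room temperature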
Scp1 confirm = Scp-1 (human) inhibition, single-dose confirmed; shares compounds with Scp-1 inhibitor; actives 61% (n = 2,500); recombinant SCP-1 catalytic domain, phosphate release, malachite green absorbance; inhibition, % at 20 µM;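 note: plate controls were DMSO with enzyme for no effect and buffer wells lacking enzyme for full effect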
MG interference = colorimetric interference in Scp-1 counter-screen; 2,500 tested, under 10 active; apparent inhibition (interference), % at 20 µM; AID 540313; shares compounds with Scp-1 inhibitor; Colorimetric interference counterscreen, malachite green absorbance 630 nm;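 note: compounds added after enzyme reaction finished so only phosphate colour detection is probed; plate controls were DMSO wells with completed Scp-1 reaction for no effect and substrate wells lacking enzyme for full effect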
Scp1 DSF = binds human Scp-1, shifting its melting temperature. thermal shift relative to vanadate control, % at 40 µM. shares compounds with Scp-1 inhibitor. Recombinant SCP1, Sypro Orange thermal shift Tm. actives 25% (n = 1,500);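 active = substances whose mean melting-temperature shift, as a percentage of the reference inhibitor's shift, reaches about 5.3%, limit read from the data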;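 note: 0% = Tm of DMSO wells and 100% = Tm with sodium orthovanadate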
* = called active by the depositor; . = not tested or not shown. This is a sample that favours compounds with a hit; in the whole collection about 2.1% have one here.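 Rule for the calls, unless noted: active = inhibition of at least 30% at 20 µM; inactive = the rest.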

SMILES	STEP block	Scp-1 inhibitor	DNMT1 block	GRK2 aptamer HTS	SUMO1-SIM PPI	LMPTP inh	Scp1 confirm	MG interference	Scp1 DSF
CCC1SC2=NC(C)=C(C(=O)OCCOC)C(/C=C/c3ccccc3OC)N2C1=O (stereo not drawn)	-4	58*	-14	0	2	1	-35	-25	.
N#Cc1ccsc1NC(=O)COC(=O)CCS(=O)(=O)c1ccccc1	-1	50*	17	1	18	12	69*	-10	5.7*
Cc1ccc(NC(=O)c2ccc(CN3CCc4ccccc4C3)cc2)cc1	1	-4	-12	0	-3	-1	.	.	.
COc1ccc(Cc2c(C3CCCCC3)nc3ccc(Cl)cn23)c(C)c1	4	.	4	.	-3	4	.	.	.
Cc1sc(NC(=O)c2cc(-c3ccccc3)nc3ccccc23)c(C(N)=O)c1C	0	-4	-22	0	-1	3	.	.	.
O=C(N/N=C/c1cc2c(cc1Br)OCO2)c1cc2ccccc2o1	2	58*	0	0	4	3	25	-3	.
NNc1cc([N+](=O)[O-])cc2c1C(=O)N(Cc1ccccc1)S2=O (stereo not drawn)	0	13	9	2	11	0	.	.	.
Fc1ccc(Sc2ccccc2CNC2=NCCN2)cc1	-5	52*	4	0	4	0	84*	-14	-4
O=C(N/N=C\C=C\c1ccc(Br)cc1)c1ccc2c(c1)OCO2	98*	95*	81*	25	45*	57*	94*	-4	-3
O=C(Cn1ccc(NC(=O)OCc2ccccc2)nc1=O)NCc1ccc2[nH]ccc2c1	-2	4	-2	1	-6	1	-1	0	.
O=C(O)c1cccc(NC(=O)c2cn(-c3ccccc3)nc2-c2cc3ccccc3o2)c1	7	58*	-6	0	14	56*	80*	-13	4
O=C(N/N=C/c1ccc(F)c(F)c1)c1cc2c(s1)-c1ccccc1CC2	0	62*	7	0	2	6	42*	-16	3
CC(=O)c1ccccc1NS(=O)(=O)c1cccc2nsnc12	97*	80*	51*	36	-17	68*	51*	-23	-6
O=C1C2C(c3ccccc3)CC=CC2[C@H](c2cccc([N+](=O)[O-])c2)N1Cc1ccccc1 (stereo partly drawn)	0	-10	-5	0	4	2	.	.	.
CC(=O)NC(CC(=O)OCC(=O)c1ccc(NC(=O)CC(C)C)cc1)c1ccccc1 (stereo not drawn)	8	52*	18	0	1	3	60*	-8	-4
COc1ccc(-c2cc3c(c4c2ccn4C)C2CCC3C2)cc1OC (stereo not drawn)	2	.	-7	.	-13	4	.	.	.
Nc1ccc2cc3ccccc3cc2c1	-61	-3	-4	.	-20	3	.	.	.
COc1ccc2nc(SCC(=O)NN)cc(C)c2c1	3	87*	-15	1	-2	1	-8	-11	.
CN(C)c1ncnc2c1ncn2[C@H]1CN(Cc2ccc(-c3ccccc3)cc2)C[C@@H](CO)O1	4	.	-7	.	-5	0	.	.	.
COc1ccc(CC(=O)NNC(=O)COc2ccc(C)cc2)cc1S(=O)(=O)N1CCOCC1	2	-5	-3	0	0	0	.	.	.
CC[n+]1c(/C=C/Nc2ccccc2)oc2ccccc21	-1	99*	7	0	-10	1	-13	-19	.
CN(C)/C=C/C(=O)c1ccc(-n2cccc2)cc1	-1	-7	-2	2	-13	2	.	.	.
O=C(COC(=O)c1cccnc1Cl)NCc1ccco1	0	92*	1	7	10	-1	70*	-10	-11
CCOC(=O)C1=C(C)N=c2s/c(=C\c3ccc(C(=O)O)cc3)c(=O)n2C1c1ccc(OC)cc1OC (stereo not drawn)	6	73*	-2	1	-23	1	72*	-7	6.9*
Cc1ccccc1Cn1cc(NC(=O)c2cc3nc(-c4ccco4)cc(C(F)(F)F)n3n2)cn1	-1	-8	-10	1	2	3	.	.	.
SMILES	STEP block	Scp-1 inhibitor	DNMT1 block	GRK2 aptamer HTS	SUMO1-SIM PPI	LMPTP inh	Scp1 confirm	MG interference	Scp1 DSF
CCN(CC)C(=O)CCc1nc2sc3c(c2c(=O)[nH]1)CCCC3	0	-4	-1	1	2	-1	.	.	.
Cn1/c(=N/NC(=O)c2ccccc2F)sc2ccccc21	0	6	1	0	0	-2	.	.	.
O=C(c1cccc(F)c1)N1CCC(c2nc3ccccc3s2)CC1	2	-1	-2	5	-1	-1	.	.	.
COc1ccccc1NS(=O)(=O)c1cc(N=N/C(C(=O)Nc2ccc(Cl)cc2)=C(/C)O)ccc1C	4	-10	2	0	0	0	.	.	.
COc1cccc(NC(=O)COC(=O)c2ccc(S(=O)(=O)NCc3ccco3)cc2)c1	3	60*	29	6	3	1	70*	-7	3
COc1cccc(CN(C(=O)COc2ccc(C)cc2)C2CCS(=O)(=O)C2)c1 (stereo not drawn)	-1	-2	-2	5	2	-1	.	.	.
Cc1c(CCC(=O)O)c(=O)oc2c(C)c3occ(-c4ccc(Br)cc4)c3cc12	22	67*	12	0	52*	90*	66*	-28	-6
C[C@H](NC(=O)c1ccco1)C(=O)NNC(=O)c1ccc(F)cc1	-3	99*	1	0	-2	0	0	-10	.
C/C(=N\NC(=O)c1cc(Br)ccc1O)c1cccc(NC(=O)c2ccccc2F)c1	9	86*	2	3	15	4	79*	-13	5.8*
O=C(Cc1ccc(S(=O)(=O)N2CCOCC2)s1)NC1CCCCC1	8	61*	7	7	2	6	70*	-7	7.9*
O=C(Nc1cc2c(cc1Cl)OCCCO2)c1ccco1	1	50	11	2	-2	0	-22	-22	.
CCCS(=O)(=O)NC(=O)C1(C)CCN(C(=O)c2cc(C)oc2C)C1 (stereo not drawn)	-2	.	-2	.	-7	0	.	.	.
COC(=O)/C(C(C)=O)=C(\C=C\N(C)C)N(C)C	1	-4	2	3	-1	-1	.	.	.
CC(Oc1cccc([N+](=O)[O-])c1)C(=O)NCCC1=CCCCC1 (stereo not drawn)	1	59*	-5	5	-18	0	-13	-14	.
